The values below come from ChEMBL document CHEMBL4342470, “Detection of Active Granzyme A in NK92 Cells with Fluorescent Activity-Based Probe” (J Med Chem, 2020).

The source made the active and inactive calls. The rule behind the calls is not given here. Non-standard residues stand in square brackets, D forms with d. Residues, ends and D or L forms follow the SMILES beside them. ξ: configuration not given here. *: point of attachment. Phe(4-guanidino) = N=C(N)Nc1ccc(C[C@H](N)C(=O)O)cc1; Oic(3aξ,7aξ) = O=C(O)[C@@H]1CC2CCCCC2N1; Phe(4-F) = N[C@@H](Cc1ccc(F)cc1)C(=O)O; ACC = NC(=O)Cc1cc(=O)oc2cc(N*)ccc12; Met(O) = CS(=O)CC[C@H](N)C(=O)O; Tic = O=C(O)[C@@H]1Cc2ccccc2CN1; X1 = Clc1cccc(Cl)c1C*

The target in assay [1] is T1, Neutrophil elastase (Homo sapiens) (UniProt P08246).
T1 sequence (whole entry): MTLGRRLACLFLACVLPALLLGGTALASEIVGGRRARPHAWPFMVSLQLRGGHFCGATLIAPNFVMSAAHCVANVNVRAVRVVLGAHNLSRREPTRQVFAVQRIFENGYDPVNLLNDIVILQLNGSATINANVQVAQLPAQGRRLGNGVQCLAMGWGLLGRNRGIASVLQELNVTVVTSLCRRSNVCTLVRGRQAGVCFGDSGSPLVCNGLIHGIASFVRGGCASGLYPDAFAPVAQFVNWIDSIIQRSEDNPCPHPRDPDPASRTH
Nature of the assay: Inhibition of human neutrophil elastase expressed in Pichia pastoris using Ac-Arg(NO)2-Glu(Bzl)-Oic-Abu-ACC substrate by spectrofluorometry relative to control. The settings on record: concentration not given here. Summed up: (§1)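 Each enzyme preincubated 30 min at 37 °C with 10 μM compound, then its matched ACC substrate added (SK15 for GrA, GrKref, GrBref, Ac-KVPL-ACC for GrM, and the PR3 and hNE substrates). Enzyme levels: GrK 488 nM, GrB 18 nM, GrM 74 nM, hNE 3.3 nM, PR3 3.4 nM. Reference substrates at 200 μM. Fluorescence read at 355/460 nm; residual activity relative to an untreated enzyme control.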

Assay [2] has as its target T2, Myeloblastin (Homo sapiens) (UniProt P24158).
T2 sequence (whole entry): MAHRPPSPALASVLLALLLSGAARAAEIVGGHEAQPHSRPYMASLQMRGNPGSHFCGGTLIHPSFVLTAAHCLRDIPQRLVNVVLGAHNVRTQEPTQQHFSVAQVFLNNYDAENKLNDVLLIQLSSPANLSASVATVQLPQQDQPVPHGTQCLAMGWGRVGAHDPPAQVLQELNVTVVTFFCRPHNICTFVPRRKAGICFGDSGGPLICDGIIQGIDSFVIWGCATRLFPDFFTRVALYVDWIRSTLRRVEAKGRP
Nature of the assay: Inhibition of PR3 (unknown origin) expressed in Pichia pastoris using Ac-Glu(O-Bzl)-Lys(Ac)-Hyp(Bzl)-Nva-ACC substrate by spectrofluorometry relative to control. The settings on record: concentration not given here. The procedure, abridged: as §1

The target in assay [3] is T3, Granzyme A (Homo sapiens) (UniProt P12544).
T3 sequence (whole entry): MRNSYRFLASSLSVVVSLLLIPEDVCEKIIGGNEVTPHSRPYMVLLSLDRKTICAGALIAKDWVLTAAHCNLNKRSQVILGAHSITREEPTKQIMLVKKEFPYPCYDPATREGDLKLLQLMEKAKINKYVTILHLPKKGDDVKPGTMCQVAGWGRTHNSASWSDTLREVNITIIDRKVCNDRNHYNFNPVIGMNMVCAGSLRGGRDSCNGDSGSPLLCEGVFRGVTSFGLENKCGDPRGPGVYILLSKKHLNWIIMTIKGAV
Nature of the assay: Inhibition of Granzyme A (unknown origin) expressed in Pichia pastoris assessed as second- order inhibition rate constant (Kobs/I ratio) pre-incubated with SK15 substrate for 15 mins before enzyme addition by spectrofluorometry. Summed up:
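Recombinant GrA at 350 nM, pre-warmed at 37 °C, added to SK15 substrate that had been preincubated 15 min at 37 °C with varied inhibitor or probe (inhibitor range 714–333 nM, SK15 10 μM). Tris/NaCl/CaCl2/Tween-20 buffer, pH 7.5. AMC-type fluorescence at 355/460 nm under pseudo-first-order conditions to give kobs/I. Mean of at least three experiments with standard deviation.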

Assay [4] addresses Granzyme B (Homo sapiens) (UniProt P10144). Nature of the assay: Inhibition of Granzyme B (unknown origin) expressed in Pichia pastoris using GrBref substrate by spectrofluorometry relative to control. The settings on record: concentration not given here. The procedure, abridged:
as §1

Assay [5] deals with T3, Granzyme A (Homo sapiens). Briefly: Inhibition of Granzyme A (unknown origin) expressed in Pichia pastoris using SK15 substrate by spectrofluorometry relative to control. The settings on record: concentration not given here. Summed up: as §1
In assay [6] the target is T4, Granzyme M (Homo sapiens) (UniProt P51124).
T4 sequence (whole entry): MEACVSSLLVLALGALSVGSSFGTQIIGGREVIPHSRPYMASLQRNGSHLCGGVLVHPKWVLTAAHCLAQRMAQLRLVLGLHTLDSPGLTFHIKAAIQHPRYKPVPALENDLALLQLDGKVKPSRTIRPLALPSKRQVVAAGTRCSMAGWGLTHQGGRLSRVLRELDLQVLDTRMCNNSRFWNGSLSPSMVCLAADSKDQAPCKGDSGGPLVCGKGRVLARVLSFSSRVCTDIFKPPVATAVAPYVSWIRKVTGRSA
Briefly: Inhibition of Granzyme M (unknown origin) expressed in Pichia pastoris using Ac-Lys-Val-Pro-Leu-ACC substrate by spectrofluorometry relative to control. The settings on record: concentration not given here. Summed up:
as §1

Assay [7] concerns the target T5, Granzyme K (Homo sapiens) (UniProt P49863).
T5 sequence (whole entry): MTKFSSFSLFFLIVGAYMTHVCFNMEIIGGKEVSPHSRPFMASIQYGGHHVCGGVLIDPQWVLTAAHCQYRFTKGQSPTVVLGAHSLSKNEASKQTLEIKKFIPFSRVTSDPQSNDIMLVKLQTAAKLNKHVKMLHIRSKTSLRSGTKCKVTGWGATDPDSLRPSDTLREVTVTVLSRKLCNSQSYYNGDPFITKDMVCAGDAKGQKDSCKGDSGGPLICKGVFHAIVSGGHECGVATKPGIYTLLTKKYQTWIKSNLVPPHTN
Briefly: Inhibition of Granzyme K (unknown origin) expressed in Pichia pastoris using GrKref substrate by spectrofluorometry relative to control. The settings on record: concentration not given here. Summed up: as §1

Assay [8] concerns the target T3, Granzyme A (Homo sapiens). Nature of the assay: Substrate activity at Granzyme A (unknown origin) expressed in Pichia pastoris incubated for 30 mins by fluorescence based assay.
For assay [9], the target named is T5, Granzyme K (Homo sapiens). Briefly: Substrate activity at Granzyme K (unknown origin) expressed in Pichia pastoris assessed as compound hydrolysis at 200 uM incubated for 30 mins by fluorescence based assay relative to control. On the set-up: scale not given: the % may be the effect or the level left.
In assay [10] the target is Granzyme B (Homo sapiens) (UniProt P10144). Briefly: Substrate activity at Granzyme B (unknown origin) expressed in Pichia pastoris assessed as compound hydrolysis at 200 uM incubated for 30 mins by fluorescence based assay relative to control.
Sequence of Granzyme B (Homo sapiens) (P10144 whole entry): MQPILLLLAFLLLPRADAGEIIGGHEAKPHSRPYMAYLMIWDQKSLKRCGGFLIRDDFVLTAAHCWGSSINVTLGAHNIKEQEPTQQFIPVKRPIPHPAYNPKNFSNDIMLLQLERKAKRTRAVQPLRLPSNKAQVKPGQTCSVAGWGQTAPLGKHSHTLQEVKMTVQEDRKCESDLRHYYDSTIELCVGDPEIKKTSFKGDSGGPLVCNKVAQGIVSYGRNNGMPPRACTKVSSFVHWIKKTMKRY

One may read the inhibition as the relative decrease from the control value, in per cent. In the case of `COC(=O)CCC(=O)N1Cc2ccccc2C[C@H]1C(=O)NCC(=O)N1C2CCCCC2C[C@H]1C(=O)NC(CCCNC(=N)N)P(=O)(Oc1ccccc1)Oc1ccccc1` (some centres not stated), the inhibition in assay [1], in [2], in assay [4], in assay [5], in [6] and in assay [7] was below 20% in each case. Further, the Ratio in [3] came out at 171000 s⁻¹ M⁻¹.
In the case of `CC(=O)N[C@@H](CC[S+](C)[O-])C(=O)NCC(=O)N[C@@H](Cc1ccc(F)cc1)C(=O)N[C@@H](CCCNC(=N)N)C(=O)Nc1ccc2c(CC(N)=O)cc(=O)oc2c1` (stereo partly drawn) (Ac-[Met(O)]G[Phe(4-F)]R-{ACC}), the outcome in assay [8] was Active.
On to `CC(=O)N1Cc2ccccc2C[C@H]1C(=O)NCC(=O)N1C2CCCCC2C[C@H]1C(=O)N[C@@H](Cc1ccc(NC(=N)N)cc1)C(=O)Nc1ccc2c(CC(N)=O)cc(=O)oc2c1` (some centres not stated) (Ac-[Tic]G[Oic(3aξ,7aξ)][Phe(4-guanidino)]-{ACC}), for which the result in [8] was Active.
For `CC(=O)N1Cc2ccccc2C[C@H]1C(=O)NCC(=O)N1C2CCCCC2C[C@H]1C(=O)N[C@@H](CCCNC(=N)N)C(=O)Nc1ccc2c(CC(N)=O)cc(=O)oc2c1` (stereo partly drawn) (Ac-[Tic]G[Oic(3aξ,7aξ)]R-{ACC}), in [9], the Activity was 20%. In addition, the result in assay [10] was inactive.
In the case of `CC(=O)N[C@@H](CC[S+](C)[O-])C(=O)NCC(=O)N1CC(OCc2ccccc2)C[C@H]1C(=O)N[C@@H](Cc1ccc(NC(=N)N)cc1)C(=O)Nc1ccc2c(CC(N)=O)cc(=O)oc2c1` (some centres not stated), the result in assay [8] was Active.
On the same count and under the same terms, for `CC(=O)N[C@@H](CC[S+](C)[O-])C(=O)NCC(=O)N[C@@H](Cc1ccc(F)cc1)C(=O)N[C@@H](Cc1ccc(NC(=N)N)cc1)C(=O)Nc1ccc2c(CC(N)=O)cc(=O)oc2c1` (some centres not stated) (Ac-[Met(O)]G[Phe(4-F)][Phe(4-guanidino)]-{ACC}) the value was “Active”; for `CC(=O)N1Cc2ccccc2C[C@H]1C(=O)NC(CCc1nc2ccccc2s1)C(=O)N1C2CCCCC2C[C@H]1C(=O)N[C@@H](CCCNC(=N)N)C(=O)Nc1ccc2c(CC(N)=O)cc(=O)oc2c1` (some centres not stated), “Active”.
For `CC[C@H](C)[C@H](NC(C)=O)C(=O)NCC(=O)N1C2CCCCC2C[C@H]1C(=O)N[C@@H](CCCNC(=N)N)C(=O)Nc1ccc2c(CC(N)=O)cc(=O)oc2c1` (stereo partly drawn) (Ac-IG[Oic(3aξ,7aξ)]R-{ACC}), the outcome in [8] and in assay [10] was Active.
Turning to `CC(=O)N[C@@H](CC[S+](C)[O-])C(=O)NCC(=O)N[C@@H](Cc1ccc(OCc2c(Cl)cccc2Cl)cc1)C(=O)N[C@@H](Cc1ccc(NC(=N)N)cc1)C(=O)Nc1ccc2c(CC(N)=O)cc(=O)oc2c1` (some centres not stated) (Ac-[Met(O)]GY(X1)[Phe(4-guanidino)]-{ACC}), the outcome in [8] was Active.
With `CC(=O)N1Cc2ccccc2C[C@H]1C(=O)N[C@@H](CCc1nc2ccccc2s1)C(=O)N1C2CCCCC2C[C@H]1C(=O)N[C@@H](Cc1ccc(NC(=N)N)cc1)C(=O)Nc1ccc2c(CC(N)=O)cc(=O)oc2c1` (some centres not stated), the result in assay [8] was Active.
Same read-out and setting: for `CC(=O)N[C@@H](CC[S+](C)[O-])C(=O)NCC(=O)N1CC(OCc2ccccc2)C[C@H]1C(=O)N[C@@H](CCCNC(=N)N)C(=O)Nc1ccc2c(CC(N)=O)cc(=O)oc2c1` (some centres not stated) the value was “Active”.
The same measure, in the same setting: in the case of `CC(=O)N[C@@H](CC[S+](C)[O-])C(=O)NCC(=O)N[C@@H](Cc1ccc(OCc2c(Cl)cccc2Cl)cc1)C(=O)N[C@@H](CCCNC(=N)N)C(=O)Nc1ccc2c(CC(N)=O)cc(=O)oc2c1` (stereo partly drawn) (Ac-[Met(O)]GY(X1)R-{ACC}) it was “Active”.
`CC(=O)N[C@@H](CC[S+](C)[O-])C(=O)NCC(=O)N1CC(OCc2ccccc2)C[C@H]1C(=O)Nc1cccc(C(=O)Nc2ccc3c(CC(N)=O)cc(=O)oc3c2)c1` (some centres not stated): the result in assay [10] was Active.
For `CC[C@H](C)[C@H](NC(C)=O)C(=O)NCC(=O)N1C2CCCCC2C[C@H]1C(=O)N[C@@H](Cc1ccc(NC(=N)N)cc1)C(=O)Nc1ccc2c(CC(N)=O)cc(=O)oc2c1` (some centres not stated) (Ac-IG[Oic(3aξ,7aξ)][Phe(4-guanidino)]-{ACC}), in assay [8], the outcome was Active.
